MrgX1 ag: agonists of human MrgX1 receptor, primary screen, HEK293 cells, Fluo-4 calcium flux; Mas-related G-protein coupled receptor member X1 (Homo sapiens), Q96LB2; Fluo-4 calcium fluorescence, agonist mode; active compounds read high; B-score at 10 µM; actives 0.44% (n = 310,000);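 active = calcium response B-score plate-corrected fluorescence ratio at least 3 library SD, with starting fluorescence B-score inside 5 SD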
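Material: MrgX1-expressing HEK293 cells / Dosing: compound as first of three additions / Incubation: overnight seeding, then 1 h dark dye loading / Signal: Fluo-4 NW calcium fluorescence / Evaluation: B-scored fluorescence response ratio / Benchmarks: positive and negative control wells on each plate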
MrgX1 allo act: positive allosteric modulators of MrgX1, primary screen, HEK293 cells, Fluo-4 calcium flux; FDSS; active compounds read high; B-score at 10 µM; actives 0.63% (n = 310,000);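 active = plate-corrected calcium response at least 3 library SD above typical, normal starting fluorescence, not activating the receptor alone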;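 also: compound read alongside a low EC10 to EC30 dose of BAM8-22 agonist; peak minus trough fluorescence over baseline measured at the second addition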
MrgX1 antag: antagonists of human MrgX1 receptor, primary screen, HEK293 cells, Fluo-4 calcium flux; AID 588676, 2011; B-score at 10 µM; Mas-related G-protein coupled receptor member X1 (Homo sapiens), Q96LB2; BAM8-22 antagonism; active compounds read low; actives 1.3% (n = 310,000);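 active = calcium-response B-score plate-corrected more than 3 library SD below zero, starting fluorescence within 5 deviations, no agonist response on first addition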;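 also: peak minus trough fluorescence over baseline after final BAM8-22 challenge near maximal dose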
RGS4 inh: RGS4 inhibitors, primary screen, cell-based, HEK293 M3R inducible RGS4, calcium flux | B-score at 10 µM | Fluo-4 calcium flux; active compounds read high; triggered by carbachol at its EC20 | actives 0.45% (n = 310,000) | Regulator of G-protein signaling 4 (Homo sapiens), P49798;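 active = B-score, a plate-corrected calcium signal, over three deviations above library mean, with baseline fluorescence within five deviations of library mean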;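 also: RGS4 expression induced by doxycycline in cells with stable M3 receptor; B-score is computed from the integrated fluorescence ratio over baseline after carbachol; higher B-score means a larger calcium signal and so more RGS4 inhibition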
Target sequence (P49798 whole entry, looked up): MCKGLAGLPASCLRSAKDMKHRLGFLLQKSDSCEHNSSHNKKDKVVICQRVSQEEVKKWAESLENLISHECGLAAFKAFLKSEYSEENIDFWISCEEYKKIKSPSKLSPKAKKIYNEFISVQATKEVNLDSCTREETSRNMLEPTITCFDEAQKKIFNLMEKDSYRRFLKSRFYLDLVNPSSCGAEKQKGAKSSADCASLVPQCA
PHOSPHO1 block: PubChem AID 1565 | actives 1.1% (n = 290,000) | recombinant PHOSPHO1, absorbance phosphatase assay | Phosphoethanolamine/phosphocholine phosphatase (Homo sapiens), Q8TCT1 | inhibition, % at 13.3 µM; in the data active = inhibition above about 60%
Target sequence (Q8TCT1 whole entry, looked up): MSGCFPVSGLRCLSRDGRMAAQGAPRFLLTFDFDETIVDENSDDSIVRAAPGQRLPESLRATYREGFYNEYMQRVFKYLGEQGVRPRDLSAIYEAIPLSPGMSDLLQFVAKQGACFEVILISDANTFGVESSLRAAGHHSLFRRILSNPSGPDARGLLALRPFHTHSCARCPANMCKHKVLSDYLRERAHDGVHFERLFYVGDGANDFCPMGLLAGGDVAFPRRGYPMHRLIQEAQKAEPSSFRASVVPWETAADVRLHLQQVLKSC
RGS4 pot: RGS4 potentiators or activators, primary screen, cell-based, HEK293 M3R inducible RGS4, calcium flux; B-score at 10 µM; carbachol calcium flux Fluo4; active compounds read low; actives 0.92% (n = 310,000); AID 463111, 2010;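 active = B-score of the integrated calcium signal more than 4 SD below the library mean, with starting fluorescence not abnormally high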;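 also: negative B-score means reduced calcium response which marks RGS4 activation or potentiation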
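Also added: carbachol at ECmax as muscarinic agonist stimulus; Assay system: HEK293 cells with stable M3R and inducible RGS4; Timing: overnight RGS4 induction, 30 min dye load 37 °C, 20 min compound RT; Measured by: Fluo4-AM (2 µM) calcium-flux fluorescence, kinetic read.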
MrgX1 PAM conf: MrgX1 positive allosteric modulators, duplicate retest, confirmation, HEK293 cells, Fluo-4 calcium flux; shares compounds with MrgX1 allo act; Fluo-4 calcium fluorescence, FDSS; activation (ratio percentage), % at 10 µM; actives 13% (n = 1,200); AID 602413, 2012;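 active = ratio at least 3 SD above the weak peptide control, stable starting fluorescence, no direct agonism earlier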;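 also: compound followed by low BAM8-22 agonist challenge near EC20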
HEK293 Ca flux: nonspecific calcium signal in parental HEK293, confirmation, counter-screen for MrgX1 antagonist project, parental HEK293 cells, Fluo-4 calcium flux; fluorescence ratio F(max-min)/F0 at 10 µM; shares compounds with MrgX1 antag; actives 2% (n = 4,000); Fluo-4 calcium fluorescence, FDSS;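 active = duplicate-averaged calcium fluorescence ratio at least three times the standard deviation of buffer wells, a nonspecific response in parental cells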
HEK293 Ca counter: calcium response in parental HEK293 cells, primary screen, counter-screen for MrgX1 allosteric activator project, cell-based, Fluo-4 calcium flux, duplicate; fluorescence ratio F(max-min)/F0 at 10 µM; actives 0.4% (n = 4,000); Fluo-4 fluorescence ratio; active compounds read high; shares compounds with MrgX1 antag; AID 624114, 2012;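 active = calcium fluorescence ratio, averaged over duplicates, at least 3 SD of the buffer-well ratio, meaning a nonspecific response in receptor-free cells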;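 also: untransfected parental HEK293 lacking MrgX1 used as counterscreen for MrgX1 allosteric activators; fluorescence change taken during the second addition on a kinetic imager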
HEK293 Ca cntr2: calcium response in parental HEK293 cells, primary screen, counter-screen for MrgX1 agonist project, cell-based, Fluo-4 calcium flux, duplicate, agonist mode | shares compounds with MrgX1 antag | Fluo-4 calcium fluorescence (FDSS); active compounds read high | fluorescence ratio F(max-min)/F0 at 10 µM | actives 8.7% (n = 4,000) | AID 624115, 2012;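 active = calcium fluorescence ratio at least three times the spread of buffer wells, meaning a non-specific response in parental cells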
Numbers stand for hits; n = inactive; x = not tested or not shown. In the library only some 4.5% were active in any assay of this set; here they are far more common.

SMILES | MrgX1 ag | MrgX1 allo act | MrgX1 antag | RGS4 inh | PHOSPHO1 block | RGS4 pot | MrgX1 PAM conf | HEK293 Ca flux | HEK293 Ca counter | HEK293 Ca cntr2
Cc1cccc(-c2csc(N)c2C(=O)OC(C)C)c1 | n | 8.1 | n | n | n | n | n | n | n | n
CCN(CC)c1ccc(C(=O)N/N=C(\C)c2ccc(O)cc2)cc1 | n | n | n | n | n | n | x | x | x | x
O=C(O)c1ccc2c(c1Nc1ccccc1)C(=O)c1ccccc1C2=O | n | n | n | n | n | n | x | x | x | x
O=C(COc1ccc(Cl)cc1Cl)Nc1ccc(CN2CCOCC2)cc1 | n | n | n | n | n | n | x | x | x | x
N#CCSc1nnc(COc2ccc3ccccc3c2)o1 | n | 25 | n | n | n | n | n | n | n | n
Cc1cccc(SC2CCN(C(=O)C3CCC(=O)N(C4CC4)C3)CC2)c1 (stereo not drawn) | n | n | n | n | n | n | x | x | x | x
Cc1ccc(-n2cnc3cc(NCc4cccs4)ccc32)cc1 | n | 9.8 | n | n | n | n | n | n | n | n
CCOc1ccc(OCc2ccc(C(=O)N3CCCCC3)o2)cc1 | n | n | n | n | n | n | x | x | x | x
Cc1ccccc1CCNC(=O)Cn1ccc2cc(S(=O)(=O)N3CCCC3)ccc21 | n | 7.1 | n | n | n | n | n | n | n | n
COC(=O)c1c(N2C(=O)Nc3ccccc3N2O)sc(C)c1C | n | n | n | n | n | n | x | x | x | x
c1ccc(-c2nc3c(ccc4ccccc43)[nH]2)nc1 | n | 6.8 | n | n | n | n | n | n | n | n
CS(=O)(=O)N(CC(=O)N1CCN(c2ccc(F)cc2)CC1)c1ccc(F)c(Cl)c1 | n | 6.8 | n | n | n | n | n | n | n | n
CC(C)(C)Nc1ncnc2c1cnn2-c1ccccc1 | n | 7.7 | n | n | n | n | n | n | n | n
COc1ccc(Cl)cc1N1C(=NC(=O)C2CCCCC2)SC2CS(=O)(=O)CC21 (stereo not drawn) | n | n | n | n | n | n | x | x | x | x
CCCCCCc1nnc(N)s1 | n | n | n | n | n | n | x | x | x | x
COc1ccc(S(=O)(=O)N(C)CC(=O)NC2CC2)cc1OC | n | n | n | n | n | n | x | x | x | x
COc1cc2cc(C(c3nnnn3Cc3ccc(F)cc3)N3CCCCCC3)c(=O)[nH]c2cc1OC (stereo not drawn) | n | n | n | n | n | n | x | x | x | x
CCOC(=O)C1CCN(c2nc(-c3ccccc3)nc3c2oc2ccccc23)CC1 | n | n | n | n | n | n | x | x | x | x
O=c1[nH]c2cc3c(cc2cc1CN(Cc1ccccc1)Cc1nnnn1Cc1ccco1)OCCO3 | x | x | x | n | n | n | x | x | x | x
COC(=O)C1=C(N)c2c(F)cccc2C1(C#N)c1ccc(F)cc1 (stereo not drawn) | n | 8.4 | n | n | n | n | n | n | n | n

Source: PubChem
